Calls of active or inactive are those of the source. No cut-off for these calls is given here.
Assays:
DNA [1] = assay: Binding affinity to calf thymus DNA assessed as hypochromic effect at 20 uM by UV-Visible spectroscopy relative to control; format: nucleic-acid assay; details: Bos taurus
How it was run: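 Compound (20 µM) in BPE buffer pH 7.1 was titrated with CT-DNA, 10–100 µM in 10 µM steps and then to 200 µM in 20 µM steps (base pairs). Spectra were recorded from 230–530 nm in a 10 mm quartz cuvette, referenced against a cuvette holding the same DNA concentration.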

DNA [2] = assay: Binding affinity to calf thymus DNA at 50 uM by circular dichroism spectra analysis; format: nucleic-acid assay; details: Bos taurus
How it was run: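 Drug (50 µM) was incubated in BPE buffer with or without CT-DNA at 0.1–100 µM. CD spectra were recorded from 480 to 230 nm in a 10 mm quartz cell at 20 °C under Peltier control.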

[3] = Cytotoxicity against human H460 cells after 72 hrs by MTT assay; format: functional, cell-based, NCI-H460
How it was run: (§1)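 HCT 116 and H 460 were seeded at 3×10^4 cells/mL and MCF-7 at 5×10^4 cells/mL in DMEM with 10% FBS, 2 mM glutamine and antibiotics, at 37 °C in 5% CO2. Compounds were added after 24 h (DMSO <1%). After 72 h, MTT absorbance was read at 570 nm. Runs were technical quadruplicates with ≥2 biological replicates, and IC50 was obtained by linear interpolation around 50% growth.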

[4] = target: T1, DNA topoisomerase 1 (Homo sapiens) (UniProt P11387); assay: Inhibition of human topoisomerase 1-mediated DNA cleavage assessed as accumulation of nicked DNA at 1 to 50 uM by agarose gel electrophoresis
T1 sequence (whole entry): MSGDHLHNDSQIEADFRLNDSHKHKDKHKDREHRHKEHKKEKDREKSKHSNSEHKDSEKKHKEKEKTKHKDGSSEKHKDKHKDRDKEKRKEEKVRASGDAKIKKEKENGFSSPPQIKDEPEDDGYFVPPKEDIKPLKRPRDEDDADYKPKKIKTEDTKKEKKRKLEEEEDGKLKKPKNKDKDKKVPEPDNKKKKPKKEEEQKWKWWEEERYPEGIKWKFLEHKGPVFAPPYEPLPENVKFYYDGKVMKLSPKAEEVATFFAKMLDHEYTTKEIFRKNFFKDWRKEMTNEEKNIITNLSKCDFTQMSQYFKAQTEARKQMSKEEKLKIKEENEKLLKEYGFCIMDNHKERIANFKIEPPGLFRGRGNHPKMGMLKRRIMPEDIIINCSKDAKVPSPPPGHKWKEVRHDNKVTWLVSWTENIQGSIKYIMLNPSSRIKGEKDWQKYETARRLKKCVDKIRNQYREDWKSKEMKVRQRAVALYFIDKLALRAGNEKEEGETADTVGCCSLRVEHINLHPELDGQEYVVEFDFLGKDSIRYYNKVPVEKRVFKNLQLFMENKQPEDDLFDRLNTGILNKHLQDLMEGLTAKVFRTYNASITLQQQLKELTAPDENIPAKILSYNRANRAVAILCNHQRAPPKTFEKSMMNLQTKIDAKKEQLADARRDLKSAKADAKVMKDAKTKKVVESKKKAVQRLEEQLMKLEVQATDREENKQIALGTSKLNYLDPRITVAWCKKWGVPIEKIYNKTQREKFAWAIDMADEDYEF
How it was run: (§2)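 Supercoiled pUC19 plasmid was incubated with or without compound across the stated µM range, then relaxed with human topoisomerase I. Reactions were stopped with SDS and proteinase K. Samples were run on a 1% agarose gel in TBE for 2 h at 120 V and post-stained with ethidium bromide. Supercoiled, relaxed and nicked bands were scored under UV.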

DNA [5] = assay: Binding affinity to calf thymus DNA assessed as change in melting temperature at 1 drug/DNA ratio by spectrophotometry; format: nucleic-acid assay; details: Bos taurus
How it was run: (§3)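 CT-DNA (20 µM) was dialyzed and incubated alone or with compound at drug/base-pair ratio R 0.25–1 in BPE buffer (6 mM Na2HPO4, 2 mM NaH2PO4, 1 mM EDTA, pH 7.1). A260 was read every min from 20–100 °C at 1 °C/min against a compound-matched reference. Tm was taken from the first-derivative midpoint, and ΔTm = Tm(drug+DNA) − Tm(DNA alone).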

[6] = Binding affinity to DNA (unknown origin) assessed as inhibition of DNase1-mediated cleavage at 2 to 5 uM by DNase1 footprinting assay
How it was run: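 DNase I footprinting run essentially per an earlier protocol. Gels were exposed to a storage screen at room temperature and then scanned. Compounds were made as 10 mM DMSO stocks and freshly diluted into aqueous buffer.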

Nucleic Acid [7] = assay: Binding affinity to Escherichia coli supercoiled pUC19 DNA assessed as intercalation at 0.2 to 5 uM by agarose gel electrophoresis in presence of human DNA topoisomerase 1; format: nucleic-acid assay; how it was run: as §2
MCF7 = assay: Cytotoxicity against human MCF7 cells after 72 hrs by MTT assay; format: functional, cell-based; how it was run: as §1
[8] = target: DNA topoisomerase 2-alpha (Homo sapiens) (UniProt P11388); assay: Inhibition of DNA topoisomerase 2 (unknown origin)-mediated DNA cleavage assessed as linear band at 50 uM by agarose gel electrophoresis
How it was run: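 Topoisomerase II DNA cleavage assay was run per an earlier method, with etoposide as the Topo II poison positive control. Compounds came from 10 mM DMSO stocks freshly diluted in aqueous buffer.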

DNA [9] = assay: Binding affinity to calf thymus DNA assessed as change in melting temperature at 0.5 drug/DNA ratio by spectrophotometry; format: nucleic-acid assay; details: Bos taurus; how it was run: as §3
HCT-116 = assay: Cytotoxicity against human HCT116 cells after 72 hrs by MTT assay; format: functional, cell-based; how it was run: as §1
DNA [10] = assay: Binding affinity to calf thymus DNA assessed as change in melting temperature at 0.25 drug/DNA ratio by spectrophotometry; format: nucleic-acid assay; details: Bos taurus; how it was run: as §3
Nucleic Acid [11] = assay: Binding affinity to Escherichia coli supercoiled pUC19 DNA assessed as intercalation at 1 to 50 uM by agarose gel electrophoresis in presence of human DNA topoisomerase 1; format: nucleic-acid assay; how it was run: as §2
Nucleic Acid [12] = assay: Binding affinity to Escherichia coli supercoiled pUC19 DNA assessed as intercalation at 20 to 50 uM by agarose gel electrophoresis in presence of human DNA topoisomerase 1; format: nucleic-acid assay; how it was run: as §2
[13] = target: DNA topoisomerase 2-alpha (Homo sapiens) (UniProt P11388); details: 20 to 50 uM

Chain of DNA topoisomerase 2-alpha (Homo sapiens) (P11388 whole entry): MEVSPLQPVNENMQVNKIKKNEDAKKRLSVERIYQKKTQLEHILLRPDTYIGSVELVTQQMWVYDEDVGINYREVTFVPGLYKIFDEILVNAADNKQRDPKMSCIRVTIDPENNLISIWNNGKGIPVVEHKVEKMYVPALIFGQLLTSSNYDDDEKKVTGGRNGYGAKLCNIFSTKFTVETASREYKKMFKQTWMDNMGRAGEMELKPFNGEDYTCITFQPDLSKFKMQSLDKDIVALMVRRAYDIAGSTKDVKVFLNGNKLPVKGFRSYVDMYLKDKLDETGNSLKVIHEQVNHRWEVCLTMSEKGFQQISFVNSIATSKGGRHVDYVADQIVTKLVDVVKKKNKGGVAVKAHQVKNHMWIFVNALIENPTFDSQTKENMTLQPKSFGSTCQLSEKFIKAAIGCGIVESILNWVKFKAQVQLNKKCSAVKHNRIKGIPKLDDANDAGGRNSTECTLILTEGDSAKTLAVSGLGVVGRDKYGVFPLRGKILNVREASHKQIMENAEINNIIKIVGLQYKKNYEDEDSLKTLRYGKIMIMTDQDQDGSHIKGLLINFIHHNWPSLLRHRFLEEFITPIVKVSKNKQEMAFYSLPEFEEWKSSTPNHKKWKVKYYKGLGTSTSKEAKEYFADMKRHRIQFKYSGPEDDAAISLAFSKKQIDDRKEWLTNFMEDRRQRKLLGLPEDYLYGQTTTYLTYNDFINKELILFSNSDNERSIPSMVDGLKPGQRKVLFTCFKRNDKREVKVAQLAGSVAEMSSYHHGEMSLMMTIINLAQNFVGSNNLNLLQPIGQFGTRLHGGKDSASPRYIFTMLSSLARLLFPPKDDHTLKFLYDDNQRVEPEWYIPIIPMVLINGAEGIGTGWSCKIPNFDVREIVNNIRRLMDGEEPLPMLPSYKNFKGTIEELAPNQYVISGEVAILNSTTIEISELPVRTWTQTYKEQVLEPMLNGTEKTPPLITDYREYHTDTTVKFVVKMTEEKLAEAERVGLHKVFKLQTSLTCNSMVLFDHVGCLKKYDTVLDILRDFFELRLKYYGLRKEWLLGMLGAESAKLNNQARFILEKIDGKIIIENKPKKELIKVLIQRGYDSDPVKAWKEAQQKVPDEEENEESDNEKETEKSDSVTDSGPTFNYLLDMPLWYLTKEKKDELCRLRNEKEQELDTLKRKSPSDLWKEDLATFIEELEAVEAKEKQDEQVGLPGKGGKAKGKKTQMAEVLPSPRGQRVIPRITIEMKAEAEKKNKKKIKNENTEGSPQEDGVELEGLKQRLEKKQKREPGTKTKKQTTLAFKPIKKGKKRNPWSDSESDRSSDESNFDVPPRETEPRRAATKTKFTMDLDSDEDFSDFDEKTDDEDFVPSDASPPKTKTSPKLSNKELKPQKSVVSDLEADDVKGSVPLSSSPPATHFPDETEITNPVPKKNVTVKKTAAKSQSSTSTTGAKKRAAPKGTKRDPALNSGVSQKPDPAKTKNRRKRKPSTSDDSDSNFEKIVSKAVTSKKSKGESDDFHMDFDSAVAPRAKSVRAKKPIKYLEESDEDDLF

Structure (SMILES)	IC50 ([3]; Homo sapiens, NCI-H460, 72 h) [µM]	inhibition [4]	IC50 (MCF7; Homo sapiens, MCF7, 72 h) [µM]	Topo II DNA cleavage inhibition (active/not active) [8]	IC50 (HCT-116; Homo sapiens, HCT-116, 72 h) [µM]	Activity (DNA [5])	Activity (DNA [10])	Activity (DNA [9])	further results
Cn1c(=O)c2sc3ccccc3c2c2cc([N+](C)(C)C)ccc21	18	inactive	10	inactive	5				Activity (DNA [1]): 48%; Activity (DNA [2]): inactive; ΔTm (DNA [5]): 5.9 °C; Activity [6]: Active; Activity (Nucleic Acid [7]): Active; ΔTm (DNA [9]): 2.9 °C
CN(C)c1ccc(NC(=O)c2sc3ccccc3c2Cl)cc1	> 100		> 100	inactive	> 100	inactive	inactive	inactive	
CN(C)c1ccc2[nH]c(=O)c3sc4ccccc4c3c2c1	37	inactive	7	inactive	7	inactive	inactive	inactive	Activity (Nucleic Acid [11]): inactive
O=C(Nc1ccc([N+](=O)[O-])cc1)c1sc2sccc2c1Cl	> 100		≥ 100		> 100				
Nc1ccc2[nH]c(=O)c3sc4ccccc4c3c2c1 [listing 1 of 3 here]	6		2		3				
CC(=O)Nc1ccc2c(c1)c1c(sc3ccccc31)c(=O)n2CCCN(C)C	0.3	inactive	0.6	inactive	0.2				Activity (DNA [1]): 24%; ΔTm (DNA [5]): 19 °C; Activity [6]: Active; Activity (Nucleic Acid [7]): Active; ΔTm (DNA [10]): 10 °C; ΔTm (DNA [9]): 12.7 °C
CN(C)c1ccc(NC(=O)c2sc3sccc3c2Cl)cc1	> 100		> 100		> 100				
CC(=O)Nc1ccc(NC(=O)c2sc3ccccc3c2Cl)cc1	> 100		> 100	inactive	> 100	inactive	inactive	inactive	
Nc1ccc2[nH]c(=O)c3sc4ccccc4c3c2c1 [listing 2 of 3 here]		inactive		inactive		inactive	inactive	inactive	Activity (DNA [1]): 58%; Activity (Nucleic Acid [12]): Active; ΔTm (DNA [9]): 2 °C
O=c1[nH]c2ccc([N+](=O)[O-])cc2c2c1sc1ccccc12	18	inactive	49	inactive	22				Activity (Nucleic Acid [11]): inactive
CC(=O)Nc1ccc2[nH]c(=O)c3sc4ccccc4c3c2c1	> 100	inactive	76	inactive	30	inactive	inactive	inactive	Activity (Nucleic Acid [12]): Active
C[N+](C)(C)c1ccc2[nH]c(=O)c3sc4ccccc4c3c2c1	> 100	inactive	50	inactive	> 100				Activity (DNA [1]): 49%; Activity (DNA [2]): inactive; ΔTm (DNA [5]): 16.9 °C; Activity [6]: Active; Activity (Nucleic Acid [7]): Active; ΔTm (DNA [10]): 10 °C; ΔTm (DNA [9]): 12.8 °C
C[N+](C)(C)c1ccc(NC(=O)c2sc3ccccc3c2Cl)cc1	20	inactive	17	Active	17				Activity (DNA [1]): 23%; Activity (Nucleic Acid [12]): Active; ΔTm (DNA [5]): 3 °C; ΔTm (DNA [9]): 1 °C
Nc1ccc(NC(=O)c2sc3ccccc3c2Cl)cc1 [listing 1 of 3 here]		inactive		inactive		inactive	inactive	inactive	Activity (Nucleic Acid [11]): inactive
CC(=O)Nc1ccc(NC(=O)c2sc3sccc3c2Cl)cc1	> 100		> 100		≥ 100				
COc1cc([C@@H]2c3cc4c(cc3[C@@H](O[C@@H]3O[C@@H]5CO[C@@H](C)O[C@H]5[C@H](O)[C@H]3O)[C@H]3COC(=O)[C@H]23)OCO4)cc(OC)c1O									inhibition [13]: Active
Nc1ccc2[nH]c(=O)c3sc4ccccc4c3c2c1 [listing 3 of 3 here]									IC50 ([3]; nci-h460): 9 µM; IC50 (HCT-116; hct-116): 4 µM
O=C(Nc1ccc([N+](=O)[O-])cc1)c1sc2ccccc2c1Cl	55		> 100	inactive	≥ 100	inactive	inactive	inactive	
Nc1ccc(NC(=O)c2sc3ccccc3c2Cl)cc1 [listing 2 of 3 here]									IC50 (MCF7; mcf7): ≥ 100 µM
CC(=O)N(C)c1ccc2c(c1)c1c(sc3ccccc31)c(=O)n2C	40		≥ 100		14				
CN(C)c1ccc2c(c1)c1c(sc3ccccc31)c(=O)n2C	13	inactive	16	inactive	5				Activity (DNA [1]): 46%; Activity (Nucleic Acid [12]): Active; ΔTm (DNA [5]): 3 °C; ΔTm (DNA [9]): 0 °C
Nc1ccc(NC(=O)c2sc3ccccc3c2Cl)cc1 [listing 3 of 3 here]	> 100				≥ 100				IC50 (MCF7; mcf7): 24 µM

Source: ChEMBL document CHEMBL3102786, “Anilides and quinolones with nitrogen-bearing substituents from benzothiophene and thienothiophene series: synthesis, photochemical synthesis, cytostatic evaluation, 3D-derived QSAR analysis and DNA-binding properties” (Eur J Med Chem, 2014)
